Active and inactive are the calls of the source. No cut-off for these calls is given here.
system: Ambystoma mexicanum; experiment: Inhibition of Ambystoma mexicanum tail regeneration at 10 uM; format: functional
Summary of the method: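 Stage 42 Ambystoma mexicanum embryos were manually hatched and anesthetized with benzocaine, then given 2 mm tail amputations. They were reared at 18–19 °C in artificial pond water containing test agent in DMSO (0.1% final DMSO), with solutions changed at 3 and 5 dpa. Regeneration was imaged at 0, 3, 5 and 7 dpa, ending at 7 dpa. DMSO vehicle was the negative control and geldanamycin the positive control.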

SMILES | tail regeneration inhibition (active/not active)
COc1cccc2c1C(=O)c1c(O)c3c(c(O)c1C2=O)C[C@@](O)(C(C)=O)C[C@@H]3O[C@H]1C[C@H](N)[C@H](O)[C@H](C)O1 | inactive
CO[C@H]1[C@H](O[C@@H]2c3c(cc4c(c3O)C(=O)c3c(O)cccc3C4=O)C(=O)[C@@](C)(O)[C@H]2OC)O[C@@H](C)[C@H](O)[C@H]1O | inactive
CC(=O)[C@]1(O)Cc2c(O)c3c(c(O)c2[C@@H](O[C@H]2C[C@H](N)[C@H](O)[C@H](C)O2)C1)C(=O)c1c(O)cccc1C3=O | inactive
COc1cccc2c1C(=O)c1c(cc3c(c1O)[C@@H](O[C@@H]1O[C@@H](C)[C@H](O)[C@@H](O)[C@H]1OC)[C@H](OC)[C@](C)(O)C3=O)C2=O | inactive
COc1cc(O)c2c(c1)C(=O)c1cc3c(c(O)c1C2=O)[C@@H](O[C@@H]1O[C@@H](C)[C@H](OC)[C@@H](O)[C@H]1OC)[C@H](OC)[C@](C)(O)C3=O | Active

Reference: ChEMBL document CHEMBL5335826, “Biochemical and Structural Studies of the Carminomycin 4-O-Methyltransferase DnrK” (J Nat Prod, 2024)
